# Read-outs that look alike come from different tables or passages of the source.
# Columns and labels:
# [1] = type: in vitro ADME, bovine
# Summary of the method: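 Same closed-loop dialyzer setup, with reservoir A holding 0.5 L bovine whole blood warmed to 37 °C. Hemodialysis began immediately after [14C]etelcalcetide and urea, creatinine and vitamin B12 controls were spiked in. Sodium heparin (100 U) was added every 30 min. Both reservoirs were sampled over 2 h for radioactivity and etelcalcetide (formic-acid acidified). Dialyzer-bound material was recovered by 20-min Solvable circulation at 50 ml/min.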
# [2] = close to the hematocrit value; cited from earlier work
# [3] = Non-covalent plasma protein binding in bovine blood; type: in vitro ADME; conditions: data not shown
# [4] = type: in vitro ADME; conditions: condition 3, bovine whole blood, with 3-hour preincubation at 37 °C
# Summary of the method: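 Bovine whole blood (0.5 L) spiked with [14C]etelcalcetide was preincubated 3 h at 37 °C before closed-loop dialysis (QB 50 ml/min, QD 250 ml/min, countercurrent, 5 L dialysate). Heparin (100 U) was added hourly. Reservoirs A and B were sampled for radioactivity and etelcalcetide, followed by a Solvable washout of the dialyzer.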
# [5] = In vitro hemodialysis, condition 1: buffered aqueous solution; type: in vitro ADME
# Summary of the method: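 Closed-loop in vitro hemodialysis on an Optiflux dialyzer at ambient temperature (~22 °C). Reservoir A held 0.5 L dialysate and no blood; 5 L dialysate was pumped countercurrent from reservoir B. [14C]etelcalcetide plus urea, creatinine and vitamin B12 controls went into reservoir A, with pumps started at once. Both reservoirs were sampled over 2 h for radioactivity and etelcalcetide (acidified, 1% formic acid), then a 20-min Solvable washout.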
# [6] = CKD patients on hemodialysis; cited from earlier work
# [7] = Whole-blood incubations with etelcalcetide and SAPC; type: in vitro ADME; conditions: human whole blood; for sum total of monitored products as % of total M11: etelcalcetide 5 μM
# Summary of the method: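 Pooled human whole blood (healthy volunteers, n = 3) was incubated in duplicate with [14C]etelcalcetide, unlabelled etelcalcetide or SAPC for up to 6 h at 37 °C, then centrifuged; plasma was acidified with 1% formic acid. TCEP reduction gave total M11; M13 was estimated from the M10 standard curve. Model 1 was fitted by maximum likelihood to duplicate means.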
# [8] = human blood; cited from earlier work
# [9] = cited from earlier work
# [10] = Kinetic model 2 fitted simultaneously to hemodialysis conditions 2 and 3; type: in vitro ADME, bovine
# Summary of the method: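 Kinetic model 2, an extension of the whole-blood model, was fitted simultaneously to etelcalcetide amounts in reservoirs A and B from all three hemodialysis conditions, using one rate-constant set. Each point was the mean of triplicate samples. Conjugation/deconjugation constants (kc, kdc, kb, kdb) were fixed from model 1; kAB and kBA are forward and reverse dialysis-clearance constants between reservoirs.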
molecule,measurement,setting,value
vitamin B12 [reference compound],dose remaining in bovine blood,"[1]; condition 2, at 15 minutes, LC-MS/MS",44%
same,dose remaining in bovine blood,"[1]; condition 2, at 120 minutes, LC-MS/MS",8%
"CC(=O)N[C@H](CSSC[C@H](N)C(=O)O)C(=O)N[C@H](C)C(=O)N[C@H](CCCNC(=N)N)C(=O)N[C@H](CCCNC(=N)N)C(=O)N[C@H](CCCNC(=N)N)C(=O)N[C@H](C)C(=O)N[C@H](CCCNC(=N)N)C(N)=O [etelcalcetide, Etelcalcetide]",blood-to-plasma ratio,[2],~0.5
same,bound non-covalently to plasma proteins,[3],40%
same,proportion of the dose eliminated in 2 hours,[4],24%
same,14C recovered during the washout period (% of the spiked dose),"[1]; condition 2, Solvable washout after 2-hour hemodialysis",0.2 % of the spiked dose
same,intact etelcalcetide dialyzed in the first 15 minutes,"[1]; condition 2, bovine whole blood, no preincubation, 2.1 μM, LC-MS/MS",57%
same,hemodialysis clearance rate relative to biotransformation (conversion to SAPC),[5]; comparison of dialytic rate constant with kc,> 16 fold
same,hemodialysis clearance,"[5]; condition 1, absence of blood, from kAB, QB 50 ml/min, QD 250 ml/min",59 mL/min
same,"kBA, reverse rate constant of hemodialysis clearance, reservoir B to A","[5]; model 2 fit, condition 1, absence of blood, mean of triplicate samples",0.00932 min^–1
same,plasma half-life,[6],> 7 days
same,[14C]etelcalcetide biotransformation at 25 °C compared with 37 °C,"[7]; [14C]etelcalcetide 10 μM, up to 6 hours, LC-14C-HRMS",slower
same,sum total of monitored products as % of total M11,"[7]; 37 °C, at 1 hour",Approximately 90%
same,sum total of monitored products as % of total M11,"[7]; 37 °C, at 6 hours",77%
same,"kdc, rate constant of disulfide exchange SAPC to etelcalcetide (deconjugation)","[7]; model 1 fit (ADAPT 5), 37 °C, mean of duplicate samples",0.00038 min^–1
same,Non-covalent binding to plasma proteins,[8],~50%
same,permeability,[9],very low
same,hemodialysis clearance as % of blood flow rate,"[10]; conditions 2 and 3, presence of bovine blood",~70%
same,hemodialysis clearance,"[10]; conditions 2 and 3, presence of bovine blood, from kAB, QB 50 ml/min",36 mL/min
same,elimination rate constant in blood as % of that in the absence of blood,"[10]; in vitro hemodialysis, bovine blood vs dialysate",60%
same,"kBA, reverse rate constant of hemodialysis clearance, reservoir B to A","[10]; model 2 fit, conditions 2 and 3, bovine blood, mean of triplicate samples",0.0364 min^–1

# From PMC5720529 (Kidney International Reports, 2016)
